In ChEMBL document CHEMBL1153264, “(1,2,3-Triazol-4-yl)benzenamines: synthesis and activity against VEGF receptors 1 and 2” (Bioorg Med Chem Lett, 2009):
Activity calls are given as the source filed them. The rule behind the calls is not given here.

Key:
[1] = molecular target: T1, Vascular endothelial growth factor receptor 2 (Homo sapiens, UniProt P35968); assay: Inhibition of VEGFR2 by HTRF assay in presence of 2 uM ATP
Outline: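 HTRF kinase assay with KDR enzyme (3–4 ng) and biotinylated pGAT substrate. ATP added to start, 45 min at RT. Stopped with EDTA/KF buffer plus Eu-cryptate anti-phosphotyrosine antibody, 2 h RT, then HTRF read. IC50 from 10-point log concentration curves, mean of at least two duplicate runs.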

[2] = molecular target: Vascular endothelial growth factor receptor 1 (Homo sapiens, UniProt P17948); assay: Inhibition of VEGFR1 by HTRF assay
[3] = molecular target: T1, Vascular endothelial growth factor receptor 2; assay: Inhibition of VEGF-induced phosphorylation of VEGFR2 by cell-based ELISA
[4] = molecular target: Insulin-like growth factor 1 receptor (Homo sapiens) (UniProt P08069); assay: Inhibition of IGF1R at 10 uM
[5] = molecular target: Insulin receptor (Homo sapiens) (UniProt P06213); assay: Inhibition of IR at 10 uM
[6] = molecular target: Fibroblast growth factor receptor 1 (Homo sapiens) (UniProt P11362); assay: Inhibition of FGFR1 at 10 uM
[7] = molecular target: Receptor-type tyrosine-protein kinase FLT3 (Homo sapiens) (UniProt P36888); assay: Inhibition of Flt3 at 10 uM
[8] = molecular target: Epidermal growth factor receptor (Homo sapiens) (UniProt P00533); assay: Inhibition of EGFR at 10 uM
[9] = molecular target: Receptor tyrosine-protein kinase erbB-2 (Homo sapiens) (UniProt P04626); assay: Inhibition of ErbB2 at 10 uM
[10] = molecular target: Hepatocyte growth factor receptor (Homo sapiens) (UniProt P08581); assay: Inhibition of c-Met at 10 uM
[11] = molecular target: Macrophage-stimulating protein receptor (Homo sapiens) (UniProt Q04912); assay: Inhibition of Ron at 10 uM
[12] = Inhibition of PKA at 10 uM
[13] = molecular target: Glycogen synthase kinase-3 beta (Homo sapiens) (UniProt P49841); assay: Inhibition of GSK3-beta at 10 uM
[14] = molecular target: Bcr/Abl fusion protein (Homo sapiens) (UniProt P00519+P11274); assay: Inhibition of Bcr-Abl at 10 uM; type: protein assay
[15] = Inhibition of Bcr-Abl T315 mutant at 10 uM
[16] = molecular target: Cyclin-dependent kinase 1 (Homo sapiens) (UniProt P06493); assay: Inhibition of Cdk1 at 10 uM
[17] = molecular target: Cyclin-dependent kinase 2 (Homo sapiens) (UniProt P24941); assay: Inhibition of Cdk2 at 10 uM
[18] = molecular target: Proto-oncogene tyrosine-protein kinase Src (Homo sapiens) (UniProt P12931); assay: Inhibition of Src at 10 uM
[19] = molecular target: T2, Aurora kinase A (Homo sapiens) (UniProt O14965); assay: Inhibition of Aurora A at 10 uM
T2 sequence (whole entry): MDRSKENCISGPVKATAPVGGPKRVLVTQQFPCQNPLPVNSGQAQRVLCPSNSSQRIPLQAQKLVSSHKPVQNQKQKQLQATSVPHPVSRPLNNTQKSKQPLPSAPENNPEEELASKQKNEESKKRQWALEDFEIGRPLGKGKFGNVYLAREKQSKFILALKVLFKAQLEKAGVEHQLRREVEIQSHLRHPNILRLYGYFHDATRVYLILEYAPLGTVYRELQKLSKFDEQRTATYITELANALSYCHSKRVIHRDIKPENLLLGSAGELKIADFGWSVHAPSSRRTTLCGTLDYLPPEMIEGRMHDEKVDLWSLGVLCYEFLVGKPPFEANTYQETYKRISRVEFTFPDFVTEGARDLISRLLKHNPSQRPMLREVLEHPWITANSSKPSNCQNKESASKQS

[20] = molecular target: Aurora kinase B (Homo sapiens) (UniProt Q96GD4); assay: Inhibition of Aurora B at 10 uM
[21] = molecular target: Serine/threonine-protein kinase PLK1 (Homo sapiens) (UniProt P53350); assay: Inhibition of Plk1 at 10 uM

Receptor tyrosine-protein kinase erbB-2 (Homo sapiens), sequence (P04626 whole entry): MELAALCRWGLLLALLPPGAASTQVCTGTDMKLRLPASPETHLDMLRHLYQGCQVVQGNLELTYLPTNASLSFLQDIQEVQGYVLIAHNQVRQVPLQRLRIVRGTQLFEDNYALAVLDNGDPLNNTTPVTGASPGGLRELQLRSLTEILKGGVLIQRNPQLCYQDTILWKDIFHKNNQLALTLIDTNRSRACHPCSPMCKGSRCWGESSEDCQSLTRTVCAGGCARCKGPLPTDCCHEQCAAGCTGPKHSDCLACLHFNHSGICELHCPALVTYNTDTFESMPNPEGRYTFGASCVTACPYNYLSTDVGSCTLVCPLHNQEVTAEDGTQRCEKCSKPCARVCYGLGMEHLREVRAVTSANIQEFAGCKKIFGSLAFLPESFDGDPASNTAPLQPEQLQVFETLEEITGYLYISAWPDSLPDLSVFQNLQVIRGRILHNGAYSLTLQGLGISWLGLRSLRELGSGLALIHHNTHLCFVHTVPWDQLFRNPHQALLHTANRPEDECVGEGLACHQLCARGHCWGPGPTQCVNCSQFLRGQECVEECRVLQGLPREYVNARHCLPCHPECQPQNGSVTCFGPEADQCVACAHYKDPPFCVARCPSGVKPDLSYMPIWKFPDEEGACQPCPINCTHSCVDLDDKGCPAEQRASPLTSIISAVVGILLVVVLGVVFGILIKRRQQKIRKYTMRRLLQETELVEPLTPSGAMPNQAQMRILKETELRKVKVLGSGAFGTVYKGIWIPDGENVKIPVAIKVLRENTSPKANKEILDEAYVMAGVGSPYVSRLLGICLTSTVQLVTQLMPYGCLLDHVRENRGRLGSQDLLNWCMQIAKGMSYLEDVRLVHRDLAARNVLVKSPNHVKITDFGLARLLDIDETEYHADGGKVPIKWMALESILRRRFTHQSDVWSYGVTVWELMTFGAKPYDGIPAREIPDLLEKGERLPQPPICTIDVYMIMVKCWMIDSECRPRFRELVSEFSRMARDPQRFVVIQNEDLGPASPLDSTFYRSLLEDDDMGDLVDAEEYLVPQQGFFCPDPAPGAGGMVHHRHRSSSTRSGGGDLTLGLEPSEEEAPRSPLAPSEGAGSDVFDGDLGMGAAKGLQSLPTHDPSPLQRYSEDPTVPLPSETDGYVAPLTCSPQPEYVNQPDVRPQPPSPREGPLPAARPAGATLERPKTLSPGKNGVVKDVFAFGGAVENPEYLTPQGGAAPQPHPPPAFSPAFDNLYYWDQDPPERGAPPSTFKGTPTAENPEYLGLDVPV
Insulin receptor (Homo sapiens), sequence (P06213 28-758 limits assumed): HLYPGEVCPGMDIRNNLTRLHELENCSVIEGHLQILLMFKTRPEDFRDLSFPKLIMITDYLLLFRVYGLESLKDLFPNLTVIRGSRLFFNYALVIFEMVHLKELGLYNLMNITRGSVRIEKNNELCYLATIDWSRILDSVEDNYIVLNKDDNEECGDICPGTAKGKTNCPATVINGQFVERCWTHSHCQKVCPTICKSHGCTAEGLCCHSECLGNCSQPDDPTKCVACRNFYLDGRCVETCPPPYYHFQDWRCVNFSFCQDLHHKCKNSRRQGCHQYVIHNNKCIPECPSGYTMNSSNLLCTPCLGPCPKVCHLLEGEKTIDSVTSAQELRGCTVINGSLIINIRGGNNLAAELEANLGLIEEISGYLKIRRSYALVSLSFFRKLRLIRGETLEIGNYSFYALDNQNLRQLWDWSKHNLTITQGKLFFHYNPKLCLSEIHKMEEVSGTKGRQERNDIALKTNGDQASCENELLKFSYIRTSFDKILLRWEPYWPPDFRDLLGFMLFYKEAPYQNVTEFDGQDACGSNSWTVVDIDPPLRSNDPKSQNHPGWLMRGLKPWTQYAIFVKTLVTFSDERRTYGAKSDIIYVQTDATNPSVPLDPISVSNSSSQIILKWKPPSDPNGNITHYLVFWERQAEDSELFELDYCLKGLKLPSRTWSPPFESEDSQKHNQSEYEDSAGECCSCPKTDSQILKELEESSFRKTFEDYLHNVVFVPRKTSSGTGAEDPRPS
Insulin receptor (Homo sapiens), sequence (P06213 763-1382 limits assumed): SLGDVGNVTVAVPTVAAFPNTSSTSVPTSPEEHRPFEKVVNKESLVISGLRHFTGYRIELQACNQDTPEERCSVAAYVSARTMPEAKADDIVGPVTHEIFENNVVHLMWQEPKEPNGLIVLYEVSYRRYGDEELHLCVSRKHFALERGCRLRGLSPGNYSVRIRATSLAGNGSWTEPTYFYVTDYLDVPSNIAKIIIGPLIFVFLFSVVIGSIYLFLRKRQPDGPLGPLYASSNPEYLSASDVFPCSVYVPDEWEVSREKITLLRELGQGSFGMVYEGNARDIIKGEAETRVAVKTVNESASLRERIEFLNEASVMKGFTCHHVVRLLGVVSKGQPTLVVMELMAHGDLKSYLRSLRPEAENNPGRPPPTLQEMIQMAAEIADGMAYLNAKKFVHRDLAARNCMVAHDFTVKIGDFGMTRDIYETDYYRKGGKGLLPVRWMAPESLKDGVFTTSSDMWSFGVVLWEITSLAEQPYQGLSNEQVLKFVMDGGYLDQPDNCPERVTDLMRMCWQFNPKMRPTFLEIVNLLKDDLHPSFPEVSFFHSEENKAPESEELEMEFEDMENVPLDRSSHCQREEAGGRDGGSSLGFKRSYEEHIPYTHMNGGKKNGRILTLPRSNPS
Aurora kinase B (Homo sapiens), sequence (Q96GD4 whole entry): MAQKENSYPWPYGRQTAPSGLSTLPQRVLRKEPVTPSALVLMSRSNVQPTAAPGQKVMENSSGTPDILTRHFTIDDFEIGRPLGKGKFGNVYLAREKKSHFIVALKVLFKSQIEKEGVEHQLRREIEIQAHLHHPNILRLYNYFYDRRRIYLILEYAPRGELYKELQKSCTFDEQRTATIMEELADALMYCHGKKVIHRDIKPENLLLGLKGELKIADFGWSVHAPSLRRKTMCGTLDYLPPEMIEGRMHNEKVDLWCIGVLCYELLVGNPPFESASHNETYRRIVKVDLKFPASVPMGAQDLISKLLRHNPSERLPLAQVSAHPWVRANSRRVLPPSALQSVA
Hepatocyte growth factor receptor (Homo sapiens), sequence (P08581 whole entry): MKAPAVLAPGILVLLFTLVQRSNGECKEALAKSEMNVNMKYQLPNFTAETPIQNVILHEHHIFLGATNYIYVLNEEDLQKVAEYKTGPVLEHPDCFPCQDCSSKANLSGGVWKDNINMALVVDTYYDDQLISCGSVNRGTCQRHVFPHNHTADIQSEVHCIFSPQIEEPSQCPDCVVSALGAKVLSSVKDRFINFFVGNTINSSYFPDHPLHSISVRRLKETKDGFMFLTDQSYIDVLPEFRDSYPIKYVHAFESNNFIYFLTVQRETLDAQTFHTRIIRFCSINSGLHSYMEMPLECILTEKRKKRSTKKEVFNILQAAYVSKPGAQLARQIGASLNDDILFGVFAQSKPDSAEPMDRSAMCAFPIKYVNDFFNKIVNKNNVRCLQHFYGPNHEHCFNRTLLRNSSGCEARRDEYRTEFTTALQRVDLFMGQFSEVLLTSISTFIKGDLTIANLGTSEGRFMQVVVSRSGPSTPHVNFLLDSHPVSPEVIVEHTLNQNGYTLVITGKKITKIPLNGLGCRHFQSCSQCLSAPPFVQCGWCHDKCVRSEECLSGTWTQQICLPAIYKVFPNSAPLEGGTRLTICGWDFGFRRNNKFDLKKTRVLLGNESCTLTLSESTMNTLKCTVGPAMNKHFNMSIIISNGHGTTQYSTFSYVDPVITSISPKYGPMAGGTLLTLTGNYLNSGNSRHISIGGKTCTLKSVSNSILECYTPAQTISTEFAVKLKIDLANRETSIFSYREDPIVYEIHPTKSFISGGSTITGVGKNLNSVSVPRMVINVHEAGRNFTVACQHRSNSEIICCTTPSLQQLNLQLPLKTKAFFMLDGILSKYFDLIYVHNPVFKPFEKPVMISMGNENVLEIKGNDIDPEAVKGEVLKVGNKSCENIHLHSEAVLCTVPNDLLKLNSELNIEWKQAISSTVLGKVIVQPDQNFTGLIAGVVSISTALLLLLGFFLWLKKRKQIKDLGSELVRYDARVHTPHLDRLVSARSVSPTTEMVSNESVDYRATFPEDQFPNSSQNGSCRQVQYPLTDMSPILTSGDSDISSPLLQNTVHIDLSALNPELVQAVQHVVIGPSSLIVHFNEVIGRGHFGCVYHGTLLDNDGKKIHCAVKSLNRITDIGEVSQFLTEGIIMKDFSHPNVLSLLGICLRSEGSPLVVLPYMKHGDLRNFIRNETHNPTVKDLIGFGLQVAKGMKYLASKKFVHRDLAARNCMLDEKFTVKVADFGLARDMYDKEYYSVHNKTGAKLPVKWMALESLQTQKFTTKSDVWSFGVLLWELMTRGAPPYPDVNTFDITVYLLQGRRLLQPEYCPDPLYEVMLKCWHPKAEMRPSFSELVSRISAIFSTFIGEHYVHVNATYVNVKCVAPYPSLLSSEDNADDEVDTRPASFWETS
Proto-oncogene tyrosine-protein kinase Src (Homo sapiens), sequence (P12931 2-536 limits assumed): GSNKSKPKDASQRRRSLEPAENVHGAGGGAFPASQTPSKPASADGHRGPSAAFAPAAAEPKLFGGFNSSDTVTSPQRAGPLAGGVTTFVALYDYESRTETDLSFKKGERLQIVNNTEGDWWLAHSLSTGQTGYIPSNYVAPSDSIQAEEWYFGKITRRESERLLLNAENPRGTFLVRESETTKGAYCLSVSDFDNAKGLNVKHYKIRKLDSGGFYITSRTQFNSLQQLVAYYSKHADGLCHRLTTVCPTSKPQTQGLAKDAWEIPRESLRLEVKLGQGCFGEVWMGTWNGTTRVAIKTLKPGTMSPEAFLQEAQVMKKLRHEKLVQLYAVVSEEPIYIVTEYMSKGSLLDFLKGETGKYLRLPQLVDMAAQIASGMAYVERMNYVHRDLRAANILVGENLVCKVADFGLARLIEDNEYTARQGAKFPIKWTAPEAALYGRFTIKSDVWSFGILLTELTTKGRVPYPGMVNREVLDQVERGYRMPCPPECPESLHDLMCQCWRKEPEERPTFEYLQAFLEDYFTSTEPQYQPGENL

Row | Structure (SMILES) | IC50 [1] | IC50 [2] | inhibition [4] | inhibition [5] | inhibition [6] | inhibition [7] | inhibition [8] | inhibition [9] | inhibition [10] | inhibition [11] | inhibition [12] | inhibition [13] | inhibition [14] | inhibition [15] | inhibition [16] | inhibition [17] | inhibition [18] | inhibition [19] | inhibition [20] | inhibition [21] | also measured
1 | FC(F)(F)c1cccc(-n2cc(-c3ccccc3NCc3cccnc3)nn2)c1 | > 10 µM | > 10 µM | < 30% | < 30% | < 30% | < 30% | < 30% | < 30% | < 30% | < 30% | < 30% | < 30% | < 30% | < 30% | < 30% | < 30% | < 30% | < 30% | < 30% | < 30% | IC50 [3]: > 10 µM
2 | Clc1cccc(-n2cc(-c3ccccc3NCc3c[nH]cn3)nn2)c1 | > 10 µM | > 10 µM | < 30% | < 30% | < 30% | < 30% | < 30% | < 30% | < 30% | < 30% | < 30% | < 30% | < 30% | < 30% | < 30% | < 30% | < 30% | < 30% | < 30% | < 30% | IC50 [3]: > 10 µM
3 | O=C(Nc1cccc(C(F)(F)F)c1)c1nn[nH]c1NCc1ccncc1 | 5 µM | – | – | – | – | – | – | – | – | – | – | – | – | – | – | – | – | – | – | – | Activity [3]: inactive
4 | c1ccc(-c2cn(-c3ccc4[nH]ncc4c3)nn2)c(NCc2ccncc2)c1 | 0.68 µM | 0.65 µM | < 30% | < 30% | < 30% | < 30% | < 30% | < 30% | < 30% | < 30% | < 30% | < 30% | < 30% | < 30% | < 30% | < 30% | < 30% | < 30% | < 30% | < 30% | IC50 [3]: 2.33 µM
5 | O=C(Nc1ccc(C(F)(F)F)cc1)c1[nH]nnc1NCc1ccncc1 | > 10 µM | > 10 µM | – | – | – | – | – | – | – | – | – | – | – | – | – | – | – | – | – | – | –
6 | FC(F)(F)Oc1cccc(-n2cc(-c3ccccc3NCc3ccncc3)nn2)c1 | 0.066 µM | 0.072 µM | < 30% | < 30% | < 30% | < 30% | < 30% | < 30% | < 30% | < 30% | < 30% | < 30% | < 30% | < 30% | < 30% | < 30% | < 30% | < 30% | < 30% | < 30% | IC50 [3]: 0.085 µM
7 | Clc1cccc(-n2cc(-c3ccccc3NCc3ccccn3)nn2)c1 | > 10 µM | > 10 µM | < 30% | < 30% | < 30% | < 30% | < 30% | < 30% | < 30% | < 30% | < 30% | < 30% | < 30% | < 30% | < 30% | < 30% | < 30% | < 30% | < 30% | < 30% | IC50 [3]: > 10 µM

More lines, main results first:

Row | IC50 [1] | IC50 [2] | inhibition [4] | inhibition [5] | inhibition [6] | inhibition [7] | inhibition [8] | inhibition [9] | inhibition [10] | inhibition [11] | inhibition [12] | inhibition [13] | inhibition [14] | inhibition [15] | inhibition [16] | inhibition [17] | inhibition [18] | inhibition [19] | inhibition [20] | inhibition [21] | Structure (SMILES) | also measured
8 | 5 µM | – | – | – | – | – | – | – | – | – | – | – | – | – | – | – | – | – | – | – | O=C(Nc1cccc(Cl)c1)c1nn[nH]c1NCc1ccncc1 | Activity [3]: inactive
9 | 1.22 µM | 1.13 µM | < 30% | < 30% | < 30% | < 30% | < 30% | < 30% | < 30% | < 30% | < 30% | < 30% | < 30% | < 30% | < 30% | < 30% | < 30% | < 30% | < 30% | < 30% | FC(F)(F)Oc1ccc(-n2cc(-c3ccccc3NCc3ccncc3)nn2)cc1 | IC50 [3]: 3.11 µM
10 | 0.77 µM | 0.64 µM | < 30% | < 30% | < 30% | < 30% | < 30% | < 30% | < 30% | < 30% | < 30% | < 30% | < 30% | < 30% | < 30% | < 30% | < 30% | < 30% | < 30% | < 30% | c1ccc(-c2cn(-c3ccc4ccccc4n3)nn2)c(NCc2ccncc2)c1 | IC50 [3]: 1.19 µM
11 | – | – | < 30% | < 30% | < 30% | < 30% | < 30% | < 30% | < 30% | < 30% | < 30% | < 30% | < 30% | < 30% | < 30% | < 30% | < 30% | < 30% | < 30% | < 30% | Fc1ccc(CNc2ccccc2-c2cn(-c3cccc(Cl)c3)nn2)cc1F | –
12 | 0.14 µM | 0.11 µM | < 30% | < 30% | < 30% | < 30% | < 30% | < 30% | < 30% | < 30% | < 30% | < 30% | < 30% | < 30% | < 30% | < 30% | < 30% | < 30% | < 30% | < 30% | Cc1ccc(-n2cc(-c3ccccc3NCc3ccncc3)nn2)cc1C(F)(F)F | IC50 [3]: 0.18 µM
13 | 0.98 µM | 0.86 µM | < 30% | < 30% | < 30% | < 30% | < 30% | < 30% | < 30% | < 30% | < 30% | < 30% | < 30% | < 30% | < 30% | < 30% | < 30% | < 30% | < 30% | < 30% | Cc1cc(-n2cc(-c3ccccc3NCc3ccncc3)nn2)ccc1C(F)(F)F | IC50 [3]: 2.02 µM
14 | 0.16 µM | 0.21 µM | < 30% | < 30% | < 30% | < 30% | < 30% | < 30% | < 30% | < 30% | < 30% | < 30% | < 30% | < 30% | < 30% | < 30% | < 30% | < 30% | < 30% | < 30% | FC(F)(F)c1cccc(-n2cc(-c3ccccc3NCc3ccnc4ccccc34)nn2)c1 | IC50 [3]: 0.31 µM
15 | > 10 µM | > 10 µM | < 30% | < 30% | < 30% | < 30% | < 30% | < 30% | < 30% | < 30% | < 30% | < 30% | < 30% | < 30% | < 30% | < 30% | < 30% | < 30% | < 30% | < 30% | Clc1cccc(-n2cc(-c3ccccc3NCc3ccc4c(c3)OCO4)nn2)c1 | IC50 [3]: > 10 µM
16 | > 10 µM | > 10 µM | – | – | – | – | – | – | – | – | – | – | – | – | – | – | – | – | – | – | O=C(Nc1ccc(Cl)cc1)c1nn[nH]c1NCc1ccncc1 | –
